Hits are enriched below; roughly 2.3% of the tested compounds scored in any of these assays.
OXTR agonist: agonists of human oxytocin receptor; CHO-OTR cells, Fluo-8 calcium fluorescence; normalized: DMSO 0%, oxytocin 100%; P30559; AID 2435; activation, % at 3 µM; 320,000 compounds, 0.32% hits;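 active = activation above the mean of all tested compounds plus 3 SD, cutoff set per screening run, cut at about 20% in these data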;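 note: peak over basal fluorescence ratio from a 100 s FLIPR kinetic read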
Target sequence (P30559 whole entry, looked up): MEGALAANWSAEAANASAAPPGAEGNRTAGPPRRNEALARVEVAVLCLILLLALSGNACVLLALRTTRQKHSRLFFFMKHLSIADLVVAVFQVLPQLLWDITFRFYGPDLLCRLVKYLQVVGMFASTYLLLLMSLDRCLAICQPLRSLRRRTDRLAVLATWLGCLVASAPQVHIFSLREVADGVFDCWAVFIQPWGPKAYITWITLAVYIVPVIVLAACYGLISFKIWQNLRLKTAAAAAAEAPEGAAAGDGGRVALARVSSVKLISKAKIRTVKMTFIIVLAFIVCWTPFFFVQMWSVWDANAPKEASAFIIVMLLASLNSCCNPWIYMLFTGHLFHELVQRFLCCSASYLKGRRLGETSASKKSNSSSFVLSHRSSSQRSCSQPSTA
OXTR potentiator: human OXTR potentiation. CHO-OTR cells, Fluo-8 calcium fluorescence, potentiator mode; 0% = oxytocin EC15, 100% = EC100. activation, % at 3 µM. P30559. AID 2445. 320,000 compounds, 0.061% hits;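 active = activation above that plate's cutoff, the mean activation of tested compounds plus 3 SD, cut at about 6.6% in these data, passing the limit was not always enough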;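 note: 100% uses oxytocin at 75 nM as the full agonist control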
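Assay system: CHO cell line stably expressing human OTR. Reagent: EC15 oxytocin agonist. Dosing: single dose, 3.0 µM nominal final compound concentration. Timing: compound 6 min at room temperature before oxytocin, 100 s read. Signal: kinetic Fluo-8 calcium fluorescence. Controls: oxytocin EC15 low and EC100 high.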
TAAR1 antag: human TAAR1 antagonism; Q96RJ0; CHO RD-HGA16 TAAR1, Fluo-8 calcium fluorescence, antagonist; inhibition, % at 3 µM; 360,000 compounds, 1.5% hits;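 active = inhibition above a per-plate cutoff, the mean inhibition of test compounds on that plate plus 3 SD, cut at about 49% in these data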;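 note: 0% = DMSO plus EC80 beta-PEA response and 100% = DMSO alone without agonist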
Target sequence (Q96RJ0 whole entry, looked up): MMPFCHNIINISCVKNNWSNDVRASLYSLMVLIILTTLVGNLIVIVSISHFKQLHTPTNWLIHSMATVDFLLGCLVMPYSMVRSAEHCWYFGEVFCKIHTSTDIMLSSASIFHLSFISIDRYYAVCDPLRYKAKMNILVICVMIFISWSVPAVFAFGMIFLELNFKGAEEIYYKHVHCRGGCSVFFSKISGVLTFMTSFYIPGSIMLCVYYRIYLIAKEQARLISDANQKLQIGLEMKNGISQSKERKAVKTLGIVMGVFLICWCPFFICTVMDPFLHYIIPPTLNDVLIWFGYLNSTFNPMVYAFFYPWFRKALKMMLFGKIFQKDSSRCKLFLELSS
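Material: CHO RD-HGA16 cells bearing hTAAR1; compound dosing: one-point dosing, 3 µM nominal final; schedule: dye loading 75 min at 37 °C, then 30 min room temperature; measured by: calcium fluorescence with Fluo-8; control set: vehicle and agonist controls; replication: n of 1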
TAAR1 agonist: agonists of human TAAR1; activation, % at 3 µM; 360,000 compounds, 0.99% hits; CHO RD-HGA16 TAAR1, Fluo-8 calcium fluorescence; vehicle wells 0%, saturating PEA agonist 100%;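 active = activation above the mean activation of all test compounds in the run plus 3 SD, cut at about 38% in these data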
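Assay system: CHO-derived RD-HGA16 cells with stable Gα16 and human TAAR1; timing: 17-24 h seeding, 75 min 37 °C dye, 30 min RT; read-out: % activation from peak over basal fluorescence ratio, DMSO-to-PEA scaled; measured by: kinetic Fluo-8 calcium fluorescence; benchmarks: low control DMSO, high control PEA (EC100); doses: 3 µM single concentration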
V1aR counter: counter-screen for oxytocin receptor agonists: human V1a receptor agonists; 320,000 compounds, 0.25% hits; AID 2797; activation, % at 3 µM; CHO-V1R cells, Fluo-8 calcium fluorescence, agonist mode; 0% DMSO, 100% 3 nM vasopressin;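 active = activation above the mean activation of all tested compounds plus 3 SD, per screening run, cut at about 20% in these data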;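 note: signal is peak over basal fluorescence ratio across a 100 second FLIPR read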
TAAR1 nonsel count: nonselective antagonist in TAAR1 antagonist counter-screen; shares compounds with TAAR1 antag; 2,400 compounds, 77% hits; counterscreen cell line, calcium fluorescence, antagonist mode; inhibition, % at 3 µM; AID 651780; in the data active = inhibition above about 22%;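 note: CHO-Ga16 host cells stimulated with ATP at an EC80 level; 0% = agonist EC80 plus vehicle and 100% = vehicle without agonist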
TAAR1 antag conf: human TAAR1 antagonism, confirmed | shares compounds with TAAR1 antag | TAAR1-expressing cells, fluorescence antagonist read-out | inhibition, % at 3 µM | 2,400 compounds, 40% hits | AID 651785; in the data active = inhibition above about 49%;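 note: CHO-Ga16 host cells challenged with agonist PEA near its EC80; 0% = agonist at EC80 plus vehicle and 100% = vehicle with no agonist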
Ga16 ag counter: nonselective Ga16 agonist in TAAR1 antagonist counter-screen. shares compounds with TAAR1 antag. Ga16-expressing cells, calcium fluorescence, agonist counterscreen. activation, % at 3 µM. 2,400 compounds, 18% hits; in the data active = activation above about 12%;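 note: 0% = vehicle wells and 100% = saturating stimulus response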
TAAR1 ag count: activates human TAAR1 in antagonist counter-screen | hTAAR1 cell line, fluorescence activation, agonist mode | shares compounds with TAAR1 antag | AID 651955 | activation, % at 3 µM | 2,400 compounds, 2% hits; in the data active = activation above about 37%;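 note: CHO cells stably expressing TAAR1 with calcium dye readout; 0% = DMSO vehicle and 100% = full agonist response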
Numbers without * were called inactive; nt = no result shown.

SMILES	OXTR agonist	OXTR potentiator	TAAR1 antag	TAAR1 agonist	V1aR counter	TAAR1 nonsel count	TAAR1 antag conf	Ga16 ag counter	TAAR1 ag count
CN(CCOc1ccc(Cl)cc1)C(=O)c1cc(S(=O)(=O)N2CCOCC2)ccc1N1CCCC1	0	-9	67*	17	3	21	35	7	5
CCOP(=O)(OCC)c1nc(-c2cccc([N+](=O)[O-])c2)oc1N1CCCCC1	-1	-3	-18	23	-1	nt	nt	nt	nt
Cn1c(=N)n(CC(=O)c2ccc(Br)s2)c2ccccc21	0	-11	2	2	2	nt	nt	nt	nt
Cc1nn(-c2ccccn2)c2c1-c1nc(N3CCOCC3)ncc1CC2	-2	-7	70*	15	0	27*	49*	6	5
COC(=O)NC1(C(=O)O)CCCC1	1	-4	-6	3	0	nt	nt	nt	nt
CC1=CC2=NC(=O)/C(=C\c3cc(C)n(-c4cccc(Cl)c4)c3C)C(=N)N2O1	-1	-4	-6	-2	0	nt	nt	nt	nt
CC1CN(c2nnc(-c3ccccc3)c3ccccc23)CC(C)O1 (centres undefined)	-2	-7	11	7	-1	nt	nt	nt	nt
Nc1c(C(=O)NC2CC2)c2nc3ccccc3nc2n1-c1ccc2c(c1)OCO2	2	-3	37	17	2	nt	nt	nt	nt
COC(=O)c1ccc(S(=O)(=O)N(Cc2ccccc2)Cc2ccccc2)n1C	-2	-15	102*	0	1	12	10	0	-2
Cc1c(NC(=O)CSc2ccc(Cl)cc2)cccc1-c1nc2ncccc2o1	1	-4	60*	11	4	31*	46	11	10
Cc1ccc(S(=O)(=O)NN2Cc3ccccc3C2=N)cc1	1	2	-14	8	0	nt	nt	nt	nt
COc1cc2[nH]c(=O)n(CCCCCC(=O)N3CC=C(c4ccccc4)CC3)c(=O)c2cc1OC	0	-17	63*	14	2	29*	49*	9	11
COC(=O)C1(C)CCCC2(C)C3CCC(C(C)C)C(CO)C3C(CO)CC12 (centres undefined)	nt	nt	82*	25	nt	32*	55*	14*	20
COc1ccc(NC(=O)N(Cc2cc3cc(OC)ccc3[nH]c2=O)CC2CCCO2)cc1 (centres undefined)	-2	-14	56*	13	-1	27*	41	7	5
COc1ccc(CNC(=O)CN(Cc2ccc(Cl)cc2)S(=O)(=O)c2ccccc2)cc1	0	-11	29	22	0	nt	nt	nt	nt
O=C(NCCOc1ccc(F)cc1)c1ccccc1SCc1ccccc1	0	-13	60*	10	0	30*	53*	7	3
CCC(C)Nc1ncnc2c1cnn2Cc1ccc(Cl)cc1 (centres undefined)	0	-6	55*	4	3	17	35	13*	18
CCOC(=O)/C(C#N)=C/C1=C(N2CCCC2)CC(C)(CC)OC1 (centres undefined)	-1	-3	-2	1	0	nt	nt	nt	nt
COc1cc(/C=N/NC(=O)c2ccc(N)cc2)ccc1OC(=O)c1cccc(C)c1	nt	nt	46	11	nt	nt	nt	nt	nt
CC1(c2nnc(-c3ccncc3)o2)CC(c2c(Cl)cccc2Cl)=NO1 (centres undefined)	2	-8	32	13	0	nt	nt	nt	nt
Cn1c(CSCc2ccc(Cl)cc2)nnc1SCC(=O)Nc1nccs1	12	-10	61*	25	12	42*	56*	17*	20
COc1ccc(CCNC(=O)C(=O)NCC2CCCN2S(=O)(=O)c2ccccc2)cc1 (centres undefined)	-2	-6	65*	14	1	27*	50*	11	18
O=C(O)COc1ccccc1C1C2C(=O)N(c3ccc(F)cc3)C(=O)C2ON1c1ccccc1 (centres undefined)	-1	-14	45	10	0	nt	nt	nt	nt
CCOc1ccc(NC(=O)c2ccc(NC(=O)c3ccc(CN4CCOCC4)cc3)cc2)cc1	-1	-3	61*	12	2	29*	47	7	10
CCOC(=O)c1c(NC(=O)COc2ccccc2C#N)sc2c1CC(C)(C)NC2(C)C	5	-12	74*	22	2	28*	46	14*	16
SMILES	OXTR agonist	OXTR potentiator	TAAR1 antag	TAAR1 agonist	V1aR counter	TAAR1 nonsel count	TAAR1 antag conf	Ga16 ag counter	TAAR1 ag count
COc1ccc(CCNC(=O)CCSCc2ccccc2F)cc1OC	-1	-14	-7	1	2	nt	nt	nt	nt
CC1CCc2c(sc3nc(C4CC4)nc(N4CCN(C(=O)c5ccco5)CC4)c23)C1 (centres undefined)	0	-6	58*	17	1	16	7	-1	3
CC(=O)Nc1ccc(S(=O)(=O)NCC(=O)OCC(=O)NCc2ccco2)cc1	0	-2	100*	-2	0	2	2	1	2
CCCCCCCCN1C(=O)[C@@H](CC(=O)NCc2cccc3ccccc23)C[C@@]2(C(=O)OC)C1=C[C@H](C(C)(C)C)O[C@@H]2C	nt	nt	-13	15	nt	nt	nt	nt	nt
OC(CNCc1ccccc1)COCc1ccc(Cl)cc1 (centres undefined)	5	-3	-5	12	3	nt	nt	nt	nt
Cc1ccc(C)c(NS(=O)(=O)c2ccc(NC(=O)CSc3ccc(Cl)cc3)cc2)c1	2	-12	-9	17	2	nt	nt	nt	nt
O=C1c2cccc3c2C2(O)c4c1cccc4C(=O)c1cccc(c12)C3=O	nt	nt	71*	15	nt	33*	51*	10	11
COc1cccc(NC(C)C(=O)Nc2cc([N+](=O)[O-])ccc2Cl)c1 (centres undefined)	-2	-14	-3	1	-2	nt	nt	nt	nt
COc1cc(/C=N/NC(=O)c2cc(-c3ccccc3OC(C)C)nc3ccccc23)ccc1O	1	-8	57*	8	1	13	42	9	13

Compound activity (PubChem)
